The target in test [1] is Glycogen synthase kinase-3 beta (Homo sapiens, UniProt P49841). The test is described as follows: Inhibition of GSK3beta. In short, it runs like this: (§1)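 IC50 determined by a commercial kinase profiling service (Millipore IC50 Profiler); duplicate testing.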
For test [2], the system named is HT-29. The test is described as follows: Cytotoxic activity against human HT-29 cells assessed as cell viability at 2.6 uM incubated for 3 days by MTT assay. It is filed as functional. Conditions: HT-29, 72 h, read-out: Activity. In short, it runs like this:
(§2)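 MTT viability: exponentially growing cells, 10 000 viable cells/well in RPMI plated overnight, then exposed to test compounds for 3 days (HT-29, Molm-14) or 5 days (Mkn-45) at 37 °C, 5% CO2. MTT added for 4 h, then SDS/HCl solubilization overnight and absorbance read at 562 nm. Viability is expressed relative to untreated cells (100%). Triplicate.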
For orientation: Tetrazolium assays rely on reduction of a dye to a coloured formazan, in cell work by metabolically active cells.

In test [3] the test system is HUVEC. The test is described as follows: Induction of apoptosis in human HUVEC assessed as accumulation at subG1 phase at 0.79 uM incubated for 4 days by flow cytometry (reference value: 15.4 +/- 1.5%). The class given is functional. Background: Flow cytometry measures light scatter and fluorescence of single cells or particles in a stream.
Test [4] relates to MKN-45. Description: Induction of apoptosis in human MKN45 assessed as accumulation at subG1 phase at 1 uM incubated for 7 days by flow cytometry (reference value: 10.9 +/- 3.2%). The class given is functional.
Test [5] deals with MKN-45. Description: Cytotoxic activity against human MKN45 cells assessed as cell viability at 0.5 uM incubated for 5 days by MTT assay. It is filed as functional. Conditions: MKN-45, 120 h, read-out: Activity. In short, it runs like this: as §2
For test [6], the target named is T1, Receptor-type tyrosine-protein kinase FLT3 (Homo sapiens, UniProt P36888).
T1 sequence (P36888 whole entry): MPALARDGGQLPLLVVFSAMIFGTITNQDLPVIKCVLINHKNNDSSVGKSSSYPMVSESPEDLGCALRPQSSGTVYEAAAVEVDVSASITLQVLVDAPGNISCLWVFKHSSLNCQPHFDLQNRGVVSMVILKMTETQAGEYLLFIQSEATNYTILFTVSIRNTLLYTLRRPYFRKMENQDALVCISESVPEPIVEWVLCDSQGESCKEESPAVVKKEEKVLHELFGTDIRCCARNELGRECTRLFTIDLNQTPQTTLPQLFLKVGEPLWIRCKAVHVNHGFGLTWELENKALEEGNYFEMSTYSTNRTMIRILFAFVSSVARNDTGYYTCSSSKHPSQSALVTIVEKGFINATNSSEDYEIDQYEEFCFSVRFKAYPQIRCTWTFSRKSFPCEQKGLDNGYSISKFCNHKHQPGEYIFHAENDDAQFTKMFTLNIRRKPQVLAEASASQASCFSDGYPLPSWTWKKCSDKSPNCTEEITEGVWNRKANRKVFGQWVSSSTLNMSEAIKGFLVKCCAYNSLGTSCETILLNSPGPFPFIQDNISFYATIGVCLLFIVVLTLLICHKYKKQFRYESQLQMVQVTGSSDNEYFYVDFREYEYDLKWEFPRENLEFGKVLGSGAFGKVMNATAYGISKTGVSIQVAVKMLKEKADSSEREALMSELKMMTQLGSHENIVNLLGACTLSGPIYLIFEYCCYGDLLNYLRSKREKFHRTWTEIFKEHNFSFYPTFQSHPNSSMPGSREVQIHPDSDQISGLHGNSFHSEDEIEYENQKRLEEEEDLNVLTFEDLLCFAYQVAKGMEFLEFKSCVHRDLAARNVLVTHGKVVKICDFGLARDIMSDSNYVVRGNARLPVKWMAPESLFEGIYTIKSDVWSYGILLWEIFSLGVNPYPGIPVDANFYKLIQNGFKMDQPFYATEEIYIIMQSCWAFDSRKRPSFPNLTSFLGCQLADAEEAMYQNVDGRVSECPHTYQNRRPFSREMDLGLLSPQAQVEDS
Description: Inhibition of FLT3. The procedure, abridged: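 Run as an outsourced kinase profiling service (Millipore IC50 Profiler), with the protocol referred to the provider. Gives IC50 values and residual activity at 10 μM test compound. Compounds tested in duplicate.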

Test [7] relates to MKN-45. The test is described as follows: Induction of apoptosis in human MKN45 assessed as accumulation at subG1 phase at 5 uM incubated for 7 days by flow cytometry (reference value: 10.9 +/- 3.2%). The class given is functional.
The subject of test [8] is MKN-45. The test is described as follows: Cytotoxic activity against human MKN45 cells assessed as cell viability at 50 uM incubated for 5 days by MTT assay. It is filed as functional. Conditions: MKN-45, 120 h, read-out: Activity. The procedure, abridged: as §2
Test [9] relates to HT-29. Description: Cytotoxic activity against human HT-29 cells assessed as cell viability at 7.9 uM incubated for 3 days by MTT assay. Conditions: HT-29, 72 h, read-out: Activity. It is filed as functional. In short, it runs like this: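 HT-29 cells in exponential growth were seeded at 10 000 viable cells per well in RPMI and left overnight. They were then exposed to compound for 3 days at 37 °C under 5% CO₂. MTT was added for 4 h, followed by overnight solubilisation in 10% SDS/0.01 M HCl and absorbance at 562 nm. Viability is expressed as % of untreated cells (100%), in triplicate.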

Test [10] concerns MKN-45. The test is described as follows: Cytotoxic activity against human MKN45 cells assessed as cell viability at 20 uM incubated for 5 days by MTT assay. Conditions: MKN-45, 120 h, read-out: Activity. The class given is functional. In short, it runs like this:
as §2

For test [11], the system named is MKN-45. Description: Cytotoxic activity against human MKN45 cells assessed as cell viability at 1 uM incubated for 5 days by MTT assay. It is filed as functional. Conditions: MKN-45, 120 h, read-out: Activity. The procedure, abridged: as §2
Test [12] concerns MKN-45. Description: Induction of apoptosis in human MKN45 assessed as accumulation at subG1 phase at 15 uM incubated for 7 days by flow cytometry (reference value: 10.9 +/- 3.2%). It is filed as functional.
Test [13] relates to MKN-45. Description: Cytotoxic activity against human MKN45 cells assessed as cell viability at 10 uM incubated for 5 days by MTT assay. The class given is functional. Conditions: MKN-45, 120 h, read-out: Activity. The procedure, abridged:
as §2

Test [14] deals with HT-29. Description: Cytotoxic activity against human HT-29 cells assessed as cell viability at 26 uM incubated for 3 days by MTT assay. The class given is functional. The note with it: HT-29, 72 h, read-out: Activity. The procedure, abridged: as §2
The nature of test [15]: Inhibition of angiogenesis in chick embryo model assessed as reduction in vessel growth at 26 nM incubated for 24 hrs. It is filed as functional, Gallus gallus. In short, it runs like this: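 White leghorn eggs incubated at 37.5 °C, 62% humidity. At 70 h, albumen removed and shell windowed. From 75 h, 15 agarose pellets (from a 26 mM DMSO stock in 2% agarose; final concentration 26 nM) placed on the area vasculosa.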

Test [16] concerns HUVEC. Description: Induction of apoptosis in human HUVEC assessed as accumulation at subG1 phase at 2.6 uM incubated for 4 days by flow cytometry (reference value: 15.4 +/- 1.5%). The class given is functional.
The subject of test [17] is MKN-45. The test is described as follows: Induction of apoptosis in human MKN45 assessed as accumulation at subG1 phase at 20 uM incubated for 7 days by flow cytometry (reference value: 10.9 +/- 3.2%). The class given is functional.
Test [18] relates to MKN-45. Description: Cytotoxic activity against human MKN45 cells assessed as cell viability at 5 uM incubated for 5 days by MTT assay. The class given is functional. The note with it: MKN-45, 120 h, read-out: Activity. In short, it runs like this:
as §2

The target in test [19] is Vascular endothelial growth factor receptor 2 (Homo sapiens, UniProt P35968). The test is described as follows: Inhibition of VEGFR2. The procedure, abridged: as §1
Test [20] deals with HT-29. Description: Cytotoxic activity against human HT-29 cells assessed as cell viability at 52 uM incubated for 3 days by MTT assay. The class given is functional. The note with it: HT-29, 72 h, read-out: Activity. The procedure, abridged:
as §2

The test system of test [21] is MKN-45. Description: Induction of apoptosis in human MKN45 assessed as accumulation at subG1 phase at 10 uM incubated for 7 days by flow cytometry (reference value: 10.9 +/- 3.2%). It is filed as functional.

Experimental findings from ChEMBL document CHEMBL2177085 (J Med Chem, 2012) are described below.

Where only a bound is given, the exact number is not on record here.

Sequence of Vascular endothelial growth factor receptor 2 (P35968 whole entry): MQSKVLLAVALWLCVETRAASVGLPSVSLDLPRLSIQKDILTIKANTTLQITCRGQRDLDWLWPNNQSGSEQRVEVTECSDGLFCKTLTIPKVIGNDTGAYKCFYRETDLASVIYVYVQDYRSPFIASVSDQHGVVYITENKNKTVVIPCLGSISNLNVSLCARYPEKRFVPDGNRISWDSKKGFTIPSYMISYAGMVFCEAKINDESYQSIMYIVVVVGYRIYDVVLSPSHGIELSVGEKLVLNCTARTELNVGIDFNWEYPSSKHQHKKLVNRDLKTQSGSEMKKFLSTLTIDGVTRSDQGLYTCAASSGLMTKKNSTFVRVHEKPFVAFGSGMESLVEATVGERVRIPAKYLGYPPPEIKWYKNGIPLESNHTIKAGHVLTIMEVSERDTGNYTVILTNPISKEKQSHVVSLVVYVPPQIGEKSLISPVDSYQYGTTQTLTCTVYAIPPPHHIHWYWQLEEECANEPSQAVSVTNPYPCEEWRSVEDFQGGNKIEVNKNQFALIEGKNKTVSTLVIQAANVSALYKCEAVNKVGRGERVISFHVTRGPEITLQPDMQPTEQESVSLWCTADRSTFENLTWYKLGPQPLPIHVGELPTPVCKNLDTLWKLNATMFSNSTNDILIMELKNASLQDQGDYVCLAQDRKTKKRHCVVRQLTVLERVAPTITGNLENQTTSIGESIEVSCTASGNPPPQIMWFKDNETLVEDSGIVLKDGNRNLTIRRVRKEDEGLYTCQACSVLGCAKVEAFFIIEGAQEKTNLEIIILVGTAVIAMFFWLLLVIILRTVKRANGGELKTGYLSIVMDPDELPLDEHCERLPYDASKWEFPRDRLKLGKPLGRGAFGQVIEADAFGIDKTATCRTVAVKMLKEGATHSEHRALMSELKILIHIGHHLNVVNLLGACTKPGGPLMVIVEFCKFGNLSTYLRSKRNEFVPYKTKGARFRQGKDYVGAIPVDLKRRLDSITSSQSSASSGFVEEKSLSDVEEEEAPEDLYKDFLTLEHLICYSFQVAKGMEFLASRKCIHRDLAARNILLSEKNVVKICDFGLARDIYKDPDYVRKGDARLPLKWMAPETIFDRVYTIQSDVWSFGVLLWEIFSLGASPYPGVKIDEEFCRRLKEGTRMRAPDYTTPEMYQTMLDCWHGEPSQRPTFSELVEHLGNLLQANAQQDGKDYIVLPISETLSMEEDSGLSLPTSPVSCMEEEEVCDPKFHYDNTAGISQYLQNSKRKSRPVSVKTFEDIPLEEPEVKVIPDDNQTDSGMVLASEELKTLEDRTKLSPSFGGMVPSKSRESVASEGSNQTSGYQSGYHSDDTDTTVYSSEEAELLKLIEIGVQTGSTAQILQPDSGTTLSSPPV
Sequence of Glycogen synthase kinase-3 beta (P49841 whole entry): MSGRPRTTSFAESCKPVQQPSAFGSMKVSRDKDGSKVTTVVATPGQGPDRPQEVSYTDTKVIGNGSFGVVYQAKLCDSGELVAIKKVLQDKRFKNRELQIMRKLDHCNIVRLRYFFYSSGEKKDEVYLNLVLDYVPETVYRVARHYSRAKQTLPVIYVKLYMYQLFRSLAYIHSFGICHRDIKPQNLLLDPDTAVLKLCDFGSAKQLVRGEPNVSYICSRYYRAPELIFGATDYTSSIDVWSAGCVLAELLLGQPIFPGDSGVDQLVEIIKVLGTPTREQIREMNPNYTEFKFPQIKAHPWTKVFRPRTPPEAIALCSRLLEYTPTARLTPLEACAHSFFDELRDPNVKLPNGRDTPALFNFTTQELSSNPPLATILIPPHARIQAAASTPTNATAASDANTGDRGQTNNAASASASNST

Turning to `COc1cc(C2=C(c3c[nH]c4ccncc34)C(=O)NC2=O)cc(OC)c1OC`, the IC50 is 40 nM in [1], not below 3 µM in test [6] and 590 nM in test [19]. In the test with HT-29 [2], the viability at 2.6 µM stood at 90.8%. Also, the Activity in the test with HUVEC [3] was found to be 31.3%; in the test on MKN-45 [4], 8.8%; in the test on MKN-45 [7], 15.7%; with MKN-45 [12], 25.7%; in the test with HUVEC [16], 46.3%; with MKN-45 [17], 31.6%. Moreover, the Activity in the test on MKN-45 [21] was determined as 21.5%. In addition, the viability at 0.5 µM with MKN-45 [5] is 99.1%. Moreover, the viability at 50 µM in the test with MKN-45 [8] is 82.5%. Moreover, the viability at 7.9 µM in the test with HT-29 [9] came to 61.5%. For the same compound, the viability at 20 µM in the test with MKN-45 [10] was 89.4%. For the same compound, the viability at 1 µM in the test on MKN-45 [11] was 100%. In the test on MKN-45 [13], the viability at 10 µM stood at 98.6%. Also, in the test with HT-29 [14], the viability at 26 µM came to 56.5%. Moreover, the “inhibition (INH)” value in test [15] was 40%. Besides, in the test with MKN-45 [18], the viability at 5 µM turned out to be 99%. The viability at 52 µM in the test with HT-29 [20] worked out at 47.4%.

In general, IC50 refers to the point on the concentration scale where inhibition reaches its midpoint. Higher therefore signals lower potency.
